Data taken from ChEMBL document CHEMBL1649446, “Comparative antipneumococcal activities of sulopenem and other drugs” (2009).

Columns and labels:
Format in all cases: functional
[1] = system: Streptococcus pneumoniae; test: Antimicrobial activity against Streptococcus pneumoniae isolate 1424 by agar dilution method
How it was run: (§1)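 Agar dilution MIC on Mueller-Hinton agar with 5% sheep blood, inocula 10^4 CFU/spot; amoxicillin-clavulanate combined 1:2; S. pneumoniae ATCC 49619 quality control each run.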

[2] = system: Streptococcus pneumoniae; test: Antimicrobial activity against Streptococcus pneumoniae isolate 3587 by agar dilution method
[3] = system: Streptococcus pneumoniae; test: Antimicrobial activity against Streptococcus pneumoniae isolate 3412 by agar dilution method; how it was run: as §1
[4] = system: Streptococcus pneumoniae; test: Antimicrobial activity against Streptococcus pneumoniae isolate 2617 by agar dilution method; how it was run: as §1
[5] = system: Streptococcus pneumoniae; test: Antimicrobial activity against Streptococcus pneumoniae isolate 2880 by agar dilution method; how it was run: as §1
[6] = system: Streptococcus pneumoniae; test: Antimicrobial activity against Streptococcus pneumoniae isolate 4755 by agar dilution method; how it was run: as §1
[7] = system: Streptococcus pneumoniae; test: Antimicrobial activity against compound-susceptible Streptococcus pneumoniae by agar dilution method; how it was run: as §1
[8] = system: Streptococcus pneumoniae; test: Antimicrobial activity against Streptococcus pneumoniae isolate 1147 by agar dilution method; how it was run: as §1
[9] = system: Streptococcus pneumoniae; test: Antimicrobial activity against Streptococcus pneumoniae isolate 3681 by agar dilution method; how it was run: as §1
[10] = system: Streptococcus pneumoniae; test: Antimicrobial activity against compound-intermediate Streptococcus pneumoniae by agar dilution method; how it was run: as §1
[11] = system: Streptococcus pneumoniae; test: Antimicrobial activity against Streptococcus pneumoniae isolate 2688 by agar dilution method; how it was run: as §1
[12] = system: Streptococcus pneumoniae; test: Antimicrobial activity against Streptococcus pneumoniae isolate 3374 by agar dilution method; how it was run: as §1
[13] = system: Streptococcus pneumoniae; test: Antimicrobial activity against Streptococcus pneumoniae isolate 3455 by agar dilution method
[14] = system: Streptococcus pneumoniae; test: Antimicrobial activity against Streptococcus pneumoniae isolate 3791 by agar dilution method; how it was run: as §1
[15] = system: Streptococcus pneumoniae; test: Antimicrobial activity against Streptococcus pneumoniae isolate 2874 by agar dilution method; how it was run: as §1
[16] = system: Streptococcus pneumoniae; test: Antimicrobial activity against Streptococcus pneumoniae isolate 1146 by agar dilution method; how it was run: as §1
[17] = system: Streptococcus pneumoniae; test: Antimicrobial activity against Streptococcus pneumoniae isolate 3260 by agar dilution method
[18] = system: Streptococcus pneumoniae; test: Antimicrobial activity against Streptococcus pneumoniae isolate 3481 by agar dilution method; how it was run: as §1
[19] = system: Streptococcus pneumoniae; test: Antimicrobial activity against Streptococcus pneumoniae isolate 1384 by agar dilution method; how it was run: as §1
[20] = system: Streptococcus pneumoniae; test: Antimicrobial activity against Streptococcus pneumoniae isolate 2686 by agar dilution method; how it was run: as §1
[21] = system: Streptococcus pneumoniae; test: Antimicrobial activity against Streptococcus pneumoniae isolate 37 by agar dilution method; how it was run: as §1
[22] = system: Streptococcus pneumoniae; test: Antimicrobial activity against Streptococcus pneumoniae isolate 33 by agar dilution method; how it was run: as §1
[23] = system: Streptococcus pneumoniae; test: Antimicrobial activity against Streptococcus pneumoniae isolate 24 by agar dilution method
[24] = system: Streptococcus pneumoniae; test: Antimicrobial activity against Streptococcus pneumoniae isolate 3282 by agar dilution method
[25] = system: Streptococcus pneumoniae; test: Antimicrobial activity against Streptococcus pneumoniae isolate 4747 by agar dilution method; how it was run: as §1
[26] = system: Streptococcus pneumoniae; test: Antimicrobial activity against compound-resistant Streptococcus pneumoniae by agar dilution method
How it was run: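 Agar dilution on Mueller-Hinton agar with 5% sheep blood, inocula 10^4 CFU/spot. Panel of 45 drug-resistant serotype 19A pneumococci, plus 297 clinical strains grouped as penicillin-susceptible, -intermediate or -resistant (some macrolide- or levofloxacin-resistant, with defined mechanisms). Amoxicillin combined with clavulanate 1:2. S. pneumoniae ATCC 49619 quality control included in each run. MIC range, MIC50 and MIC90 reported.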

[27] = system: Streptococcus pneumoniae; test: Antimicrobial activity against Streptococcus pneumoniae isolate 1564 by agar dilution method
[28] = system: Streptococcus pneumoniae; test: Antimicrobial activity against Streptococcus pneumoniae isolate 3275 by agar dilution method; how it was run: as §1
[29] = system: Streptococcus pneumoniae; test: Antimicrobial activity against Streptococcus pneumoniae isolate 3458 by agar dilution method
[30] = system: Streptococcus pneumoniae; test: Antimicrobial activity against Streptococcus pneumoniae isolate 3346 by agar dilution method
[31] = system: Streptococcus pneumoniae; test: Antimicrobial activity against Streptococcus pneumoniae isolate 1397 by agar dilution method; how it was run: as §1
[32] = system: Streptococcus pneumoniae; test: Antimicrobial activity against Streptococcus pneumoniae isolate 1394 by agar dilution method
[33] = system: Streptococcus pneumoniae; test: Antimicrobial activity against Streptococcus pneumoniae isolate 1055 by agar dilution method
[34] = system: Streptococcus pneumoniae; test: Antimicrobial activity against penicillin-resistant Streptococcus pneumoniae by agar dilution method; how it was run: as §1
[35] = system: Streptococcus pneumoniae; test: Antimicrobial activity against Streptococcus pneumoniae 10 by time-kill analysis
How it was run: (§2)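 Time-kill in cation-adjusted Mueller-Hinton broth with 5% lysed horse blood; inocula 5 × 105 to 5 × 10^6 CFU/ml; drugs at MIC, 2× and 4× MIC; 35°C shaking water bath; viable counts at 0, 3, 6, 12, 24 h. Bactericidal = ≥3 log10 CFU/ml (99.9%) drop from original inoculum; 90%/99%/99.9% killing scored per strain.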

[36] = system: Streptococcus pneumoniae; test: Antimicrobial activity against penicillin-intermediate Streptococcus pneumoniae by agar dilution method
[37] = system: Streptococcus pneumoniae; test: Antimicrobial activity against Streptococcus pneumoniae 5 by time-kill analysis
How it was run: as §2, with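 “12 and” for “12,”, “if” for “=”, “reduction” for “drop”, “90% and 99%” for “90%/99%/99.9%”, “also scored.” for “scored per strain.”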

[38] = system: Streptococcus pneumoniae; test: Antimicrobial activity against Streptococcus pneumoniae 4 by time-kill analysis; how it was run: as §2
[39] = system: Streptococcus pneumoniae; test: Antimicrobial activity against Streptococcus pneumoniae 19A by agar dilution method; how it was run: as §1
[40] = system: Streptococcus pneumoniae; test: Antimicrobial activity against Streptococcus pneumoniae 3 by time-kill analysis; how it was run: as §2
[41] = system: Streptococcus pneumoniae; test: Antimicrobial activity against Streptococcus pneumoniae 1 by time-kill analysis
How it was run: as §2, with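 “12 and” for “12,”, “if” for “=”, “reduction” for “drop”, “90% and 99%” for “90%/99%/99.9%”, “also scored.” for “scored per strain.”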

[42] = system: Streptococcus pneumoniae; test: Antimicrobial activity against Streptococcus pneumoniae 11 by time-kill analysis; how it was run: as §2
[43] = system: Streptococcus pneumoniae; test: Antimicrobial activity against Streptococcus pneumoniae 7 by time-kill analysis; how it was run: as §2
[44] = system: Streptococcus pneumoniae; test: Antimicrobial activity against Streptococcus pneumoniae 9 by time-kill analysis
How it was run: as §2, with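 “12 and” for “12,”, “if” for “=”, “reduction” for “drop”, “90% and 99%” for “90%/99%/99.9%”, “also scored.” for “scored per strain.”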

[45] = system: Streptococcus pneumoniae; test: Antimicrobial activity against Streptococcus pneumoniae 2 by time-kill analysis; how it was run: as §2
[46] = system: Streptococcus pneumoniae; test: Antimicrobial activity against Streptococcus pneumoniae isolate 3263 by agar dilution method
[47] = system: Streptococcus pneumoniae; test: Antimicrobial activity against Streptococcus pneumoniae 6 by time-kill analysis; how it was run: as §2
[48] = system: Streptococcus pneumoniae; test: Antimicrobial activity against Streptococcus pneumoniae 8 by time-kill analysis; how it was run: as §2
[49] = system: Streptococcus pneumoniae; test: Antimicrobial activity against Streptococcus pneumoniae 12 by time-kill analysis; how it was run: as §2
[50] = system: Streptococcus pneumoniae; test: Antimicrobial activity against penicillin-susceptible Streptococcus pneumoniae by agar dilution method

CC1(C)S[C@@H]2[C@H](NC(=O)Cc3ccccc3)C(=O)N2[C@H]1C(=O)O [PENICILLIN G]
2 µg/mL: MIC [1] | MIC [2] | MIC [3] | MIC [12] | MIC [14] | MIC [26] | MIC50 [26] | MIC [31] | MIC [33]
0.03 µg/mL: MIC50 [7]
4 µg/mL: MIC [5] | MIC [8] | MIC [13] | MIC [16] | MIC [17] | MIC [19] | MIC [20] | MIC [21] | MIC [22] | MIC [23] | MIC [24] | MIC [25] | MIC90 [26] | MIC [29] | MIC [30] | MIC [32]
16 µg/mL: MIC [27]
8 µg/mL: MIC [6] | MIC [11] | MIC [15] | MIC [18]
1 µg/mL: MIC [4] | MIC [9] | MIC90 [10] | MIC [28]
0.06 µg/mL: MIC90 [7]
0.25 µg/mL: MIC50 [10]

C[C@@H](O)[C@H]1C(=O)N2C(C(=O)O)=C(S[C@H]3CC[S@@+]([O-])C3)S[C@H]12 [SULOPENEM]
0.06 µg/mL: MIC [35] | MIC50 [36]
0.008 µg/mL: MIC [41] | MIC [45] | MIC50 [50]
1 µg/mL: MIC [8] | MIC [37] | MIC [11] | MIC [13] | MIC50 [39] | MIC [15] | MIC [42] | MIC [43] | MIC [16] | MIC [20] | MIC [21] | MIC [22] | MIC [48] | MIC [29]
2 µg/mL: MIC90 [39]
0.125 µg/mL: MIC [3] | MIC [28]
0.25 µg/mL: MIC [2] | MIC50 [34] | MIC [4] | MIC90 [36] | MIC [9] | MIC [12] | MIC [14] | MIC [18] | MIC [19] | MIC [46] | MIC [25] | MIC [33]
0.016 µg/mL: MIC90 [50]
0.12 µg/mL: MIC [40] | MIC [44] | MIC [47]
0.5 µg/mL: MIC [1] | MIC90 [34] | MIC [5] | MIC [6] | MIC [38] | MIC [17] | MIC [23] | MIC [24] | MIC [49] | MIC [27] | MIC [30] | MIC [31] | MIC [32]
